Test: Toxicity liver stage against HepG2, at 10uM
Assay type: cell-based
Design: test concentration 10 uM, cell line HepG2-A16-CD81EGFP
Details: human, HepG2-A16-CD81EGFP cells; read-out: INHIBITION
Procedure, shortened: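 Uninfected HepG2-A16-CD81EGFP cells, 3 × 10^3 per well, 1536-well, plated on prespotted compound at 10 μM final, parasite-free screening media added to match infected plates; puromycin 10 μM positive, DMSO 0.5% negative; run in parallel with 48 h PbLuc assay at 37 °C, 5% CO2; viability by CellTiter-Glo luminescence, normalized to controls.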

| Compound | cytotoxicity at 10 µM [%] |
| --- | --- |
| O=C(c1cc(-c2cccs2)nc2ccccc12)N1CCN(CCO)CC1 | -53.2 |
| Cc1csc(C(=O)NCCN2CCC(c3cccs3)CC2)c1 | 2.03 |
| COc1ncc(NS(=O)(=O)c2ccc(OC)c(C)c2)c(OC)n1 | 34.8 |
| O=C(NC[C@H]1C[C@@H]2CN(C(=O)c3ccno3)C[C@@H]2O1)C1CCC1 | -5.21 |
| Cn1cnc2c1C(C(=O)N1CCCO1)N(C(=O)c1ccccc1)CC2 (stereo not drawn) | -0.234 |
| COCC(=O)N1CCC2(CC1)CC(OC)CO2 (stereo not drawn) | -1.56 |
| O=C(c1ccco1)N1CC[C@@H]2O[C@@H](COCC3CCOCC3)CC[C@@H]21 | 1.95 |
| CN(C)CC(=O)N1CCc2ncnc(-c3ccsc3)c2CC1 | -12.3 |
| CCn1ncc2c1C(COC)CN(Cc1cnn(C)c1)C2 (stereo not drawn) | 1.49 |
| CO[C@H]1CN(Cc2ccccc2F)[C@@H]2CCCO[C@H]12 | -0.0925 |
| Cn1cc(CN2CC[C@]3(C[C@H](OCc4ccccn4)CO3)C2)cn1 | -1.08 |
| CSC1=Nc2c(cnn2-c2ccc(C)cc2)C2=NCCCN12 | 10.3 |
| O=C(Cn1nc2c(cc1=O)CCCC2)NC(C(=O)O)c1ccccc1 (stereo not drawn) | 5.7 |
| Cc1nn(C)cc1CN(C)C(=O)c1ccncc1 | -5.51 |
| Cc1c2nnn(CC(=O)N(C)C)c(=O)c2nn1C | -4.26 |
| COc1cc(C(=O)NCC2(N(C)C)CCN(C)CC2)c2ccccc2n1 | -0.356 |
| Cc1csc(Nc2cc(C3CN(c4ccncn4)C3)nc(C)n2)n1 | 11.6 |
| Cc1cccc(Nc2ccc(C3CCCCN3)cn2)n1 (stereo not drawn) | -1.93 |
| Cc1nc(C2CN(Cc3scnc3C)CCO2)cc(N(C)C)n1 (stereo not drawn) | -12.3 |
| CC(C)Oc1ccc(CN2CCC(c3n[nH]c4ncccc34)CC2)cc1 | -21.4 |
| Cc1cc(C)nc(N2CCCC(c3cccc(-n4ccnc4)n3)C2)n1 (stereo not drawn) | -0.252 |
| Nc1cc(CCC2CN(Cc3ccc4c(c3)OCCO4)CCO2)ccn1 (stereo not drawn) | 15.8 |

| Compound | cytotoxicity at 10 µM [%] |
| --- | --- |
| Cc1cc(C)c(CN2CCCC23Cc2ccccc2CNC3=O)c(C)c1 (stereo not drawn) | 10.8 |
| Cc1ccc(CN2CCS(=O)(=O)C(C)(C)C2)cc1C | 1.05 |
| CC(C)OCc1ccccc1CNC(=O)C(C)(C)C | -8.11 |
| CSCCC(=O)N1CCN(CC(C)O)CC1 (stereo not drawn) | -5.64 |
| NC(=O)c1cncc(N2CCN(Cc3ccc(F)cc3Cl)CC2)n1 | 11.8 |
| CC(NC(=O)NC1CCN(Cc2ccncc2)CC1)c1ccccc1F (stereo not drawn) | -17.8 |
| O=C(CCc1nc(-c2ccsc2)no1)NCC1CCN(C2CC2)C1 (stereo not drawn) | 3.23 |
| CC(CNC(=O)c1cnccn1)Oc1ccc(F)cc1 (stereo not drawn) | -2.55 |
| O=C(c1ccc(F)cc1Cl)N1CCn2c(nnc2C(F)(F)F)C1 | -6.7 |
| CCc1cnc(CN(C)C(=O)NC2CCN(C)C2=O)s1 (stereo not drawn) | -0.786 |
| Cc1[nH]ncc1CCCNC(=O)Nc1ccc2c(c1)OC1(CCCC1)O2 | 18.6 |
| CC(NC(=O)N(C)Cc1cccc(OC(F)F)c1)c1nncn1C (stereo not drawn) | -2.69 |
| Cc1ccc(C(=O)Nc2cc(C(N)=O)ccc2N2CCCCC2)cc1F | 2.13 |
| CC(C)NC(=O)CCN1CCC(C(=O)c2cc(F)ccc2F)CC1 | -25 |
| COc1cccc(CN(C)CC2=Nc3ccccc3S(=O)(=O)N2)c1 | 36.4 |
| COCc1ccccc1CNC(=O)CN1CCC2(CCOC2)C1 (stereo not drawn) | -61 |
| COc1ccc(C(C)Nc2cnn(C)c(=O)c2Cl)cc1OC (stereo not drawn) | 18.7 |
| COCCS(=O)(=O)NC(C)c1ccc(-n2nc(C)cc2C)cc1 (stereo not drawn) | 1.91 |
| O=S(=O)(Cc1ccc(F)cc1)NCc1nnc2n1CCC2 | 3.82 |
| COc1ccc(C(C)N2CCC(CNC(C)=O)CC2)cc1Cl (stereo not drawn) | -51.5 |
| CC(=O)N1CCC(NS(=O)(=O)c2cccnc2)CC1 | -2.73 |
| N#Cc1ccc(NC2CCN(c3ncccn3)CC2)cc1C(F)(F)F | 27.5 |

| Compound | cytotoxicity at 10 µM [%] |
| --- | --- |
| COCCNC(=O)C[C@@H]1COC[C@H]2CN(C(=O)C3CCOCC3)C[C@@H]12 | -94.8 |
| COc1cc(N2CCN(CC3CC3)c3nc(C)ccc3C2)ncn1 | -101 |
| Cn1cc(C2COC3(CCN(C(=O)c4ccsc4)CC3)C2)cn1 (stereo not drawn) | -67 |
| Cc1cc(C(=O)N2CC[C@@]3(C[C@@H](NS(C)(=O)=O)CCO3)C2)no1 | -61.1 |
| CO[C@H]1CCN(Cc2nccs2)C[C@@H]1Cc1ccccc1 | -71.9 |
| CCO[C@@H]1CCN(C(=O)c2ccnnc2)[C@@H]1Cc1cnn(C)c1 | -62.8 |
| CCCn1c(C)c(CC(=O)NCCC(N)=O)c2c1CC(C)(C)CC2=O | 9.36 |
| O=C1NC2(CCN(Cc3ccccc3Cl)CC2)CC1c1ccccc1 (stereo not drawn) | -49.2 |
| CC(C)c1cc(C(=O)NCC2CCCN(c3ncccn3)C2)n(C)n1 (stereo not drawn) | 17.2 |
| CN(C)c1nc2c(c(N(C)Cc3n[nH]c4c3CCCC4)n1)CCNCC2 | 3.2 |
| CCO[C@H]1C[C@@H](O)C12CCN(C1CCN(c3ccccc3C)CC1)CC2 | 9.9 |
| CCc1c(C)nc(N)nc1NCCSCc1[nH]cnc1C | 4.5 |
| CCC(Nc1nc(C)nc2onc(C)c12)c1nc(C)c(C)s1 (stereo not drawn) | 37.2 |
| COCCC1(C(=O)O)CCCN(C(=O)c2cc(C)oc2C)C1 (stereo not drawn) | -5.89 |
| CCc1c(C)nc(N)nc1N1CCCC(c2nc(CCOC)no2)C1 (stereo not drawn) | 31.5 |
| COc1ccc(C(=O)C2CCCN(Cc3cc(C)n[nH]3)C2)c(OC)c1 (stereo not drawn) | -6.77 |
| CSCCc1c(-c2ccccc2)ncn1CC(C)(C)N1CCOCC1 | -47.4 |
| Cc1ccsc1CN(C)Cc1ncccc1C(=O)O | -2.55 |
| O=C(c1cnc2c(c1)CCC2)N1CCCC(CO)(CC2CC2)C1 (stereo not drawn) | -42.1 |
| O=C1N(Cc2ccc(F)c(F)c2)CCCC1(O)CNCC1CCCCC1 (stereo not drawn) | 10.5 |
| O=C(NCCN1CCc2ccccc21)c1cc(-c2ccc(O)cc2)n[nH]1 | 1.91 |
| COc1cccc(CCC2CCCN(C(=O)c3ccc(OC)o3)C2)c1 (stereo not drawn) | 9.9 |

| Compound | cytotoxicity at 10 µM [%] |
| --- | --- |
| CC(C)(CNc1cccc(Cl)c1)NC(=O)C1CCCN(CC(N)=O)C1 (stereo not drawn) | -1.46 |
| CC(C)N1CCCC2(CCN(Cc3noc(C4CCCC4)n3)C2)C1=O (stereo not drawn) | 2.24 |
| Cc1ccc(Oc2ncccc2CNS(=O)(=O)N2CCOCC2)cn1 | 9.83 |
| O=C1N(Cc2cccc(F)c2F)CCCC1(O)CNCC1CCCCC1 (stereo not drawn) | -1.29 |
| CNC(=O)c1cn2cc(-c3ccc(F)cc3)n(CC=C(C)C)c(=O)c2n1 | -52.2 |
| Cc1nn(C)c(C)c1-c1ccnc(N(C)Cc2nc(C(C)C)no2)n1 | 20.6 |
| CC(CN1CCC2(CC1)N=C(c1cccnc1)NC2=O)c1ccccc1 (stereo not drawn) | 4.5 |
| COC[C@@]12CC[C@@H](N3CCOCC3)C[C@H]1CCN(c1cc(C)ccn1)C2 | -3.53 |
| CC(C)c1ccc(NC2CCCN(Cc3ccncc3)C2)cc1 (stereo not drawn) | -10.8 |
| CN(Cc1ccno1)C(=O)c1cccc(CC2CCNCC2)c1 | -15.9 |
| CCc1ccccc1OCCN(C)C(=O)CCN1CCCCO1 | -57.1 |
| CN(CC1(CO)CC1)C(=O)C1CCC(=O)N(Cc2ccc(Cl)cc2)C1 (stereo not drawn) | -5.14 |
| CCc1cc(N2CCC3(CCCNC3=O)C2)nc(N2CCOCC2)n1 (stereo not drawn) | -0.28 |
| Cc1cc(=O)n(CC(=O)NC2CCCCC2)c2ccccc12 | 0.126 |
| Cc1c(C(=O)N2CCC(N3CCCCC3)CC2)n(C)c2ccc(Cl)cc12 | -63.8 |
| COCCN1CCCC2(CCN(c3ncnc(C)c3C)C2)C1=O (stereo not drawn) | 33.4 |
| COc1cc(CN2CCCC2)ccc1Oc1ccc2c(c1)CC(CN)O2 (stereo not drawn) | -7.79 |
| CC(=O)c1ccc(N2CCCC(CO)(CCOc3ccccc3)C2)nc1 (stereo not drawn) | 3.15 |
| Cn1c(CN2CCCC2)nnc1C1CCCN(C(=O)C2CCOCC2)C1 (stereo not drawn) | -17 |
| O=C(O)CC(NC(=O)c1ccccc1OC(F)F)c1cccs1 (stereo not drawn) | -10.8 |
| CCOCCCn1c(NC(=O)c2scnc2C)nc2ccccc21 | 5.9 |
| Cc1nccn1CC1CCCN1CCCc1nc(-c2cccs2)no1 (stereo not drawn) | -1.84 |

| Compound | cytotoxicity at 10 µM [%] |
| --- | --- |
| Cc1nc(CN(C)C2CCN(Cc3ccc4ccccc4n3)C2)no1 (stereo not drawn) | -2.23 |
| CCOc1ccc(N(CC(=O)c2ccccc2)C2=NCCCCC2)cc1 | -2.02 |
| Clc1ccc(C2(CNC3=NCCN3)CCCC2)cc1 | 14.4 |
| Cc1ccc(CN(CCCn2ccnc2)Cc2c[nH]nc2C(C)(C)C)s1 | -3.91 |
| CCOC(=O)c1ccccc1NC(=O)CN(C)Cc1ccccc1Cl | -5.65 |
| COc1ccccc1CNC(C)c1ccc(-n2ccnc2)cc1 (stereo not drawn) | 5.25 |
| COCCC(=O)N1CC2(CCN(Cc3ccccc3Cl)CC2)C1 | -73.1 |
| CN(C)CCN1CCCC12CCN(Cc1nccn1C)CC2 | -99.1 |
| CCCN1CCC2(C1)c1ccccc1S(=O)(=O)N2Cc1ccccc1 (stereo not drawn) | 16.7 |
| CN(C)C(=O)CN1CCC2(COCc3cnc(-c4cccnc4)nc32)C1 (stereo not drawn) | -115 |
| Fc1cccc(CNCC2OCCc3cn(CC4CCOCC4)nc32)c1 (stereo not drawn) | -77.1 |
| Cc1ccc(CN2CC[C@@H]3[C@H]2CCC(=O)N3Cc2ccncc2)s1 | -65.6 |
| CN(C)CCN1C(=O)CC[C@@H]2[C@H]1CCN2C(=O)c1ccc(C#N)cc1 | -7.82 |
| COc1cc(N2C[C@@H]3COC[C@]3(COCc3ccccn3)C2)ncn1 | -73.2 |
| c1cncc(N2CCCn3nnc(CN4CCCCC4)c3C2)c1 | 1.24 |
| Fc1ccc(CN2C[C@@H]3OCCN(CC4CCCO4)[C@@H]3C2)cc1 (stereo partly drawn) | -86.3 |
| OC1(Cn2ccc3ncccc32)CCN(Cc2ccccc2F)CC1 | -5.33 |
| O=C(c1ccc(F)c(Cl)c1)N1C[C@H]2CC[C@@H](C1)N(Cc1ccccc1)C2 | -8.28 |
| CCNc1c(NC(=O)NCCOC)c(=O)oc2ccccc12 | -2.89 |
| CC1(C)[C@@H]2CC=C(CN3CCCn4nc(C(=O)NCCO)cc4C3)[C@H]1C2 | -40.3 |
